By viability is commonly meant a read-out of living cells in per cent, often relative to untreated cells. Usually inhibition stands for the relative decrease from the control value, in per cent.

A number with no mark means an inactive call. Results filed as inconclusive are left out. Activity calls are given as the source filed them.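 How the source made its calls, unless noted: active means inhibition over a set limit, the all-compound mean plus 3 SD, in both replicate runs; inconclusive means over that limit in just one replicate run; inactive means at or under that limit in both runs.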

Assay [1] is described as follows: S. cerevisiae growth inhibition in permissive medium (OD615), pilot counter-assay for S. cerevisiae lifespan shortening project, permissive growth control (AID 705;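 active means growth inhibition above 25% in both replicates, a cutoff set 3 SD above the mean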). The conditions noted are these: OD615, 24 h, at 10 µM, stronger effect = higher value. An outline of the steps:
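Test system: Saccharomyces cerevisiae strain carrying genetically modified DeaD replicative-lifespan system; buffer or medium: SC raffinose/galactose permissive medium; dosing: one dose 10 µM, DMSO 0.25% final; times: 24 h exposure, 30 °C; measured by: OD at 615 nm; read-out basis: growth inhibition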

Assay [2] can be described thus: S. cerevisiae growth inhibition in restrictive medium, OD615, pilot screen, restrictive growth control, yeast lifespan reduction project (AID 706;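 active means growth inhibition above a set limit, 3 SD over mean compound inhibition, in both replicates, cut at about 43% in these data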;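 further: modified DeaD lifespan yeast strain shifted to restrictive glucose medium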). The conditions noted are these: OD615, 48 h, at 10 µM, stronger effect = higher value. An outline of the steps: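 material = engineered S. cerevisiae DeaD strain | buffer or medium = glucose-based CSMM-D restrictive medium | dosing = one concentration, 10 µM final, 0.25% DMSO | schedule = 4 h pre-growth plus 48 h compound exposure, 30 °C | detection = OD615 absorbance reading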

Assay [3] can be described thus: doxorubicin toxicity protection in MRP-1 cells – H69AR cells, CellTiter-Glo, duplicate, MRP-1 activator project, pilot screen (AID 807;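 active means viability increase at or above a cutoff of the median across tested compounds plus 3 SD, cut at about 8.5% in these data, passing the limit was not always enough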;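 further: compound pretreatment 18-22 h then 72 h combined with doxorubicin; 0% = doxorubicin alone and 100% = vehicle without doxorubicin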). The conditions noted are these: H69AR viability with doxorubicin, CellTiter-Glo luminescence; at 10 µM; stronger effect = higher value. (In ATP-based viability assays light output follows the ATP content of the culture.)
The nature of assay [4]: viability of HCT116 without oncogenic beta-catenin – human colon tumor cells, pilot screen (AID 823;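 active means cell viability at or below a set limit in both duplicate runs, the limit being the all-compound median minus 4 SD, cut at about 23% in these data, passing the limit was not always enough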;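 further: 0% = wells killed by 20 µM Hyamine and 100% = untreated DMSO cell wells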). The settings on record: HCT116 beta-catenin knockout viability, CellTiter-Glo, 60 h; at 10 µM; stronger effect = lower value.
Assay [5] is described as follows: viability of PTEN-null HCT116 cells – cell-based, HCT116 clonal line, CellTiter-Glo, pilot screen (AID 824;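 active means viability at or below 27.92% in each of two runs, the all-compound median minus 4 SD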;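 further: 0% = 20 µM Hyamine control and 100% = vehicle cell control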). The conditions noted are these: HCT116 PTEN-deleted viability, 60 h, at 10 µM, stronger effect = lower value.
A short description of assay [6]: RAM pathway blockade in budding yeast – dse1pr::URA3 reporter, 5-FOA selection, pilot screen (AID 869).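 Further: 0% = DMSO wells with no growth and 100% = 10 µM 1-NA-PP1 with full growth; RAM network block rescues cells from 5-FOA so hits raise OD615 growth.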 The conditions noted are these: S. cerevisiae dse1pr::URA3 5-FOA growth, OD615, 2 d; at 10 µM; stronger effect = higher value; strain carries analog-sensitive mutant Cbk1 kinase.
Assay [7] in a line: RAM signaling pathway blockade in yeast – S. cerevisiae, Pdr1DBD-CYC8 efflux-inhibited sensitized strain, primary screen (AID 1298;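 active means RAM network inhibition above 8.4% in each of two replicates, 3 SD over the compound average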;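 further: 0% = DMSO untreated cells without growth and 100% = 10 µM 1-NA-PP1 full growth; higher means more yeast growth rescued from 5-FOA killing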). The settings on record: S. cerevisiae cbk1-as DSE1-URA3 strain, 5-FOA growth OD615, 2 d; at 50 µM; stronger effect = higher value.

For the molecule `COc1cc(C(=O)Nc2nnc(C)s2)cc(OC)c1OC`, the figures for the growth inhibition in assay [1] and in assay [2] were -12.2% and -5.23%, respectively. For the same molecule, the viability increase in assay [3] was -2%. The results for the viability in assay [4] and in assay [5] were 95.2% and 82.3%, respectively. The inhibition in assay [6] was 2.54%. Besides, the RAM network inhibition in assay [7] was 2.16%.
Turning to `N#CC1=C(c2ccccc2)N=P(N2CCOCC2)(N2CCOCC2)N=C1N1CCOCC1`, the growth inhibition in assay [1] was -6.26%; in assay [2], -16.2%. In assay [3], the viability increase was 0.57%. Besides, the viability in assay [4] was 103%; in assay [5], 107%. The inhibition in assay [6] is 1.39%. The RAM network inhibition in assay [7] is 0.33%.
On to `CCCCOC(=O)Nc1ccc(S(=O)(=O)Nc2cc(C)nc(C)n2)cc1`, for which the growth inhibition in assay [1] is -16.6%; in assay [2], -11.7%. In addition, the viability increase in assay [3] is -1.66%. The viability is 95.8% in assay [4] and 91.6% in assay [5]. Further, in assay [6], the inhibition is 1%. In assay [7], the RAM network inhibition is 6.71%.
For the molecule `Cn1c2ccc(Cl)cc2c2nc3ccccc3nc21`, the growth inhibition was -12.8% in assay [1] and -4% in assay [2]. In assay [3], the viability increase is -5.07%. The figures for the viability in assay [4] and in assay [5] were 74.7% and 76.6%, respectively. Besides, the inhibition in assay [6] was 7.62% (active). In assay [7], the RAM network inhibition is 12.6%.
Turning to `Cc1cccc(OCC(=O)NCc2ccncc2)c1C`, the growth inhibition was -7.54% in assay [1] and -7.64% in assay [2]. Also, the viability increase in assay [3] is -1.63%. Also, the viability in assay [4] was 99.4%; in assay [5], 104%. Also, the inhibition in assay [6] is 0.525%. In addition, the RAM network inhibition in assay [7] is 4.22%.
In the case of `CCSc1nc2c(c(=O)[nH]1)C(C(C)C)C(C#N)=C(N)O2` (stereo unspecified), the growth inhibition in assay [1] was -20.5%; in assay [2] it was -13%. In assay [3], the viability increase is -2.8%. Also, the results for the viability in assay [4] and in assay [5] were 106% and 98.9%, respectively. Besides, the inhibition in assay [6] is 0.63%. Moreover, the RAM network inhibition in assay [7] is 2.73%.
In the case of `CN(C)CCNC(=O)c1ccc2c(c1)N(Cc1ccc(F)cc1)CCS2`, the values for the growth inhibition in assay [1] and in assay [2] were -2.46% and 0.095%, respectively. For the same molecule, the viability increase in assay [3] was -6.05%. In addition, the viability in assay [4] is 47.8%; in assay [5] it was 55.1%. In addition, in assay [6], the inhibition was 0.835%. Moreover, in assay [7], the RAM network inhibition was 0.57%.
With `Cc1oc(C(C)(C)C)cc1C(=O)Nc1ccc(C(=O)O)cc1`, the growth inhibition in assay [1] is 6.25%; in assay [2], -11.5%. Further, in assay [3], the viability increase was 2.02%. Further, the viability is 103% in assay [4] and 91% in assay [5]. Further, the inhibition in assay [6] is 0.6%. The RAM network inhibition in assay [7] is -1.87%.
In the case of `O=C(Nc1ccc2c(c1)OCO2)C1CCCN1C(=O)OCc1ccccc1` (stereo unspecified), the growth inhibition was -17.8% in assay [1] and -4.2% in assay [2]. In addition, the viability increase in assay [3] is -1.45%. The results for the viability in assay [4] and in assay [5] were 94.4% and 93.6%, respectively. In addition, the inhibition in assay [6] is 1.32%. In assay [7], the RAM network inhibition was 4.12%.
As for `Cc1cc(C)c(S(=O)(=O)N2CCN(C)CC2)c(C)c1`, the growth inhibition in assay [1] is -9.57%; in assay [2], -13.9%. The viability increase in assay [3] was 1.1%. The viability in assay [4] and in assay [5] was 101% in each case. Besides, in assay [6], the inhibition is 0.885%. Moreover, in assay [7], the RAM network inhibition is 1.78%.
As to `CCCOc1cccc(C(=O)Nc2cccc(NC(=O)c3ccco3)c2)c1`, the growth inhibition in assay [1] is -11.2%; in assay [2], -14.9%. For the same molecule, the viability increase in assay [3] was -3.58%. Besides, the results for the viability in assay [4] and in assay [5] were 85.3% and 91.6%, respectively. Also, the inhibition in assay [6] was 1.04%. The RAM network inhibition in assay [7] is 8.68%.
For the molecule `Cc1cc(C)c(S(=O)(=O)Nc2ccc(O)cc2)c(C)c1`, the results for the growth inhibition in assay [1] and in assay [2] were -9% and 3.16%, respectively. The viability increase in assay [3] was -1.56%. For the same molecule, the values for the viability in assay [4] and in assay [5] were 91.6% and 89.2%, respectively. The inhibition in assay [6] was 1.2%. The RAM network inhibition in assay [7] is 2.25%.
As to `O=C(CN1CCOc2ccccc21)NCc1ccc(Cl)cc1`, the growth inhibition in assay [1] is -36.4%; in assay [2], -1.02%. Besides, in assay [3], the viability increase was -6.71%. The values for the viability in assay [4] and in assay [5] were 90.8% and 81.6%, respectively. The inhibition in assay [6] is 0.665%. In assay [7], the RAM network inhibition is -0.68%.
On to `CCOC(=O)N1CCN(C(=O)CSc2nc3c(cnn3-c3ccc(C)cc3)c(=O)[nH]2)CC1`, for which the growth inhibition is -0.175% in assay [1] and 4.84% in assay [2]. Further, the viability increase in assay [3] is -4.44%. Besides, the viability in assay [4] was 95.7%; in assay [5], 94.1%. Moreover, the inhibition in assay [6] was -0.44%. Moreover, in assay [7], the RAM network inhibition was 3.12%.
Take `CN(CC(=O)N1CCc2ccccc21)S(=O)(=O)c1cccc2cccnc12`: the growth inhibition in assay [1] was -0.355%; in assay [2], -2.55%. In addition, in assay [3], the viability increase was -3.47%. Further, the viability is 93.9% in assay [4] and 90.8% in assay [5]. Moreover, the inhibition in assay [6] is 1.47%. Moreover, the RAM network inhibition in assay [7] was 8.8%.
For the molecule `CN(C)c1nc(Oc2ccc(/C=N/O)cc2)nc(N(C)C)n1`, the growth inhibition is -9.5% in assay [1] and 4.05% in assay [2]. The viability increase in assay [3] is -2.72%. For the same molecule, the viability is 101% in assay [4] and 85.1% in assay [5]. The inhibition in assay [6] was 1.58%. In addition, the RAM network inhibition in assay [7] is 2.8%.
As for `COC(=O)c1ccc(Nc2cc(C)nc3nc(C)nn23)cc1`, the growth inhibition in assay [1] is -10.5%; in assay [2] it was -4.57%. Besides, the viability increase in assay [3] is -2.65%. In addition, the viability in assay [4] was 97.3%; in assay [5] it was 94.6%. Moreover, the inhibition in assay [6] was 1.67%. Further, the RAM network inhibition in assay [7] is 0.77%.
Regarding `Cc1nc2sc(C(c3ccccc3)N3CCN(C)CC3)c(O)n2n1` (stereo unspecified), the growth inhibition in assay [1] is -3.65%; in assay [2], 8.75%. Also, in assay [3], the viability increase is 0.48%. Further, the viability was 100% in assay [4] and 103% in assay [5]. For the same molecule, the inhibition in assay [6] is 2.15%. In addition, the RAM network inhibition in assay [7] was 2.45%.

The values above are taken from PubChem BioAssay.
